# Results as given in ChEMBL document CHEMBL1154577, “Cytotoxic biflavonoids from Selaginella delicatula” (J Nat Prod, 2000).
# pIC50: −log10 of the molar value.
# Columns and labels:
# Vero = assay: Cytotoxicity against african green monkey Vero cells after 3 days; format: cell-based; conditions: Chlorocebus sabaeus, 72 h
# How it was run: (§1)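 Vero, Wish, Calu-1 and HeLa cells were kept in MEM with 10% FCS, 100 µg/mL streptomycin and 100 U/mL penicillin at 37 °C under humidified 5% CO2. Cells were exposed to various concentrations, or none, for 3 days, with a tritiated thymidine pulse for the final 16 h before harvest. Incorporation was read by scintillation counting and inhibition calculated; three independent experiments averaged.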
# HeLa [1] = assay: Cytotoxicity against human HeLa cells after 3 days; format: functional, cell-based; conditions: 72 h; how it was run: as §1
# WISH [2] = assay: Cytotoxicity against human Wish cells after 3 days; format: cell-based; conditions: 72 h; how it was run: as §1
# Calu-1 [3] = assay: Cytotoxicity against human Calu1 cells after 3 days; format: functional, cell-based; conditions: Calu-1, 72 h; how it was run: as §1
# K562 [4] = assay: Cytotoxicity against human K562 cells after 3 days; format: functional, cell-based; conditions: K562, 72 h
# How it was run: (§2)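 K562 (erythroleukemia) and Raji (EBV-transformed B) cells grown in RPMI-1640 with 10% FCS, 100 U/mL penicillin and 100 µg/mL streptomycin at 37 °C under humidified 5% CO2. They were cultured with or without various concentrations for 3 days, then pulsed with tritiated thymidine for 16 h before harvest. Radioactivity was counted by scintillation and inhibition calculated; mean of three independent experiments.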
# Raji [5] = assay: Cytotoxicity against human Raji cells after 3 days; format: functional, cell-based; conditions: 72 h; how it was run: as §2
# Raji [6] = assay: Cytotoxicity against human Raji cells at 50 uM after 3 days; format: functional; conditions: 72 h; how it was run: as §2
# K562 [7] = assay: Cytotoxicity against human K562 cells at 100 uM after 3 days; format: functional; conditions: K562, 72 h; how it was run: as §2
# [8] = Cytotoxicity against african green monkey Vero cells at 100 uM after 3 days; format: cell-based; conditions: chlorocebus sabaeus, read-out: INH; how it was run: as §1
# Calu-1 [9] = assay: Cytotoxicity against human Calu1 cells at 12.5 uM after 3 days; format: functional; conditions: Calu-1, 72 h; how it was run: as §1
# Raji [10] = assay: Cytotoxicity against human Raji cells at 25 uM after 3 days; format: functional; conditions: 72 h; how it was run: as §2
# Calu-1 [11] = assay: Cytotoxicity against human Calu1 cells at 50 uM after 3 days; format: functional; conditions: Calu-1, 72 h; how it was run: as §1
# Raji [12] = assay: Cytotoxicity against human Raji cells at 100 uM after 3 days; format: functional; conditions: 72 h; how it was run: as §2
# HeLa [13] = assay: Cytotoxicity against human HeLa cells at 100 uM after 3 days; format: functional; conditions: 72 h; how it was run: as §1
# Calu-1 [14] = assay: Cytotoxicity against human Calu1 cells at 100 uM after 3 days; format: functional; conditions: Calu-1, 72 h; how it was run: as §1
# Calu-1 [15] = assay: Cytotoxicity against human Calu1 cells at 25 uM after 3 days; format: functional; conditions: Calu-1, 72 h; how it was run: as §1
# Raji [16] = assay: Cytotoxicity against human Raji cells at 12.5 uM after 3 days; format: functional; conditions: 72 h; how it was run: as §2
# WISH [17] = assay: Cytotoxicity against human Wish cells at 100 uM after 3 days; format: cell-based; conditions: 72 h; how it was run: as §1
Structure (SMILES),pIC50 (Vero),pIC50 (HeLa [1]),pIC50 (WISH [2]),pIC50 (Calu-1 [3]),pIC50 (K562 [4]),pIC50 (Raji [5]),inhibition at 50 µM (Raji [6]),inhibition at 100 µM (K562 [7]),"cytotoxicity at 72 h, 100 µM [8]",inhibition at 12.5 µM (Calu-1 [9]),inhibition at 25 µM (Raji [10]),inhibition at 50 µM (Calu-1 [11]),inhibition at 100 µM (Raji [12]),inhibition at 100 µM (HeLa [13]),inhibition at 100 µM (Calu-1 [14]),inhibition at 25 µM (Calu-1 [15]),inhibition at 12.5 µM (Raji [16]),inhibition (INH) (WISH [17])
COc1cc(O)c2c(=O)cc(-c3ccc(OC)c(-c4c(OC)cc5c(c4O)C(=O)C[C@H](c4ccc(O)cc4)O5)c3)oc2c1,< 4.00,< 4.00,< 4.00,< 4.00,< 4.00,< 4.00,–,–,–,–,–,–,–,–,–,–,–,–
COc1cc(O)c2c(=O)cc(-c3ccc(OC)c(-c4c(O)cc5oc(-c6ccc(O)cc6)cc(=O)c5c4O)c3)oc2c1,< 4.00,< 4.00,< 4.00,< 4.00,< 4.00,< 4.00,–,–,–,–,–,–,–,–,–,–,–,–
O=c1cc(-c2ccc(O)c(-c3c(O)cc(O)c4c(=O)cc(-c5ccc(O)cc5)oc34)c2)oc2cc(O)cc(O)c12 [AMENTOFLAVONE],< 4.00,< 4.00,< 4.00,< 4.00,< 4.00,< 4.00,–,–,–,–,–,–,–,–,–,–,–,–
O=c1cc(-c2ccc(O)c(-c3c(O)cc4oc(-c5ccc(O)cc5)cc(=O)c4c3O)c2)oc2cc(O)cc(O)c12 [ROBUSTAFLAVONE],< 4.00,< 4.00,< 4.00,< 4.00,< 4.00,< 4.00,–,–,–,–,–,–,–,–,–,–,–,–
COc1cc(O)c2c(=O)cc(-c3ccc(OC)c(-c4c(O)cc5c(c4O)C(=O)C[C@H](c4ccc(O)cc4)O5)c3)oc2c1,–,–,–,–,–,–,24.7%,18%,26.8%,15.8%,22.3%,55.4%,96.3%,35%,100%,29.9%,17.9%,-65%
COc1ccc(-c2cc(=O)c3c(O)cc(O)cc3o2)cc1-c1c(O)cc2oc(-c3ccc(O)cc3)cc(=O)c2c1O,–,–,–,–,–,–,68.5%,10.8%,-6.6%,42.6%,60.7%,77.9%,98.4%,5.5%,100%,44.6%,34.2%,-90%
